# Measurements: publication PMC9290342 (Clinical Pharmacology in Drug Development, 2021)
# Where two headings read alike, the source gives them in different places.
# Legend:
# [1] = format: in vivo, human; conditions: for tmax, total methylprednisolone: median (minimum‐maximum)
# Outline: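 Oral methylprednisolone tablets were given to healthy in-clinic volunteers, with serial whole-blood sampling over 24 h after dosing on study days 1 and 4. Plasma total methylprednisolone was quantified by validated LC–MS/MS. The PK population comprised subjects with at least 4 consecutive quantifiable concentrations. Parameters were summarized descriptively.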
# [2] = Plasma pharmacokinetics of free methylprednisolone after oral methylprednisolone; format: in vivo, human; conditions: oral 32 mg daily; for tmax, free methylprednisolone: median (minimum‐maximum)
# [3] = test system: steroidogenic concentration (CSG = 5 × ConcMPD + ConcCortisol); experiment: Steroidogenic exposure; format: in vivo, human; conditions: oral methylprednisolone 32 mg daily
# Outline: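 After oral methylprednisolone on days 1 and 4, plasma total and free methylprednisolone were measured over 24 h by LC–MS/MS, alongside serum total and plasma free cortisol. Steroidogenic concentration was CSG = 5 × methylprednisolone concentration + cortisol concentration. AUEC24SG was derived noncompartmentally from actual sampling times, in subjects belonging to both the PK and PD populations.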
# [4] = Safety: adverse events, examinations, laboratory tests; format: in vivo, human; conditions: n = 16 subjects per study drug group
# Outline: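 The safety population comprised every subject given ≥1 dose. Assessments throughout the study covered AEs, TEAEs (events after the first dose through study completion), serious TEAEs, physical examinations, vital signs, 12‑lead ECGs and clinical laboratory tests. Results were summarized descriptively.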
# [5] = every 1 mg of methylprednisolone is equivalent to 5 mg of cortisol; cited from earlier work
# [6] = oral 32 mg daily, plasma, day 1, mean (SD), n = 16
# [7] = oral 32 mg daily, plasma, day 4, mean (SD), n = 14
# [8] = plasma, day 1, mean (SD), n = 16
structure (smiles),measurement,setting,value
"C[C@H]1C[C@@H]2[C@H]([C@@H](O)C[C@@]3(C)[C@H]2CC[C@]3(O)C(=O)CO)[C@@]2(C)C=CC(=O)C=C12 [Methylprednisolone, methylprednisolone]","RAUC0‐24 (accumulation ratio), total methylprednisolone","[1]; oral 32 mg daily, AUC0-24 on day 4 divided by AUC0-24 on day 1, mean",0.9
same,time of mean peak plasma total methylprednisolone concentration (mean profile),"[1]; oral 32 mg daily, after oral dosing",around 2 hours
same,"AUC0‐inf, total methylprednisolone",[1]; [6],n = 16 1030 (380) ng • h/mL
same,"AUC0‐last, total methylprednisolone",[1]; [6],n = 16 1020 (381) ng • h/mL
same,"t½, total methylprednisolone",[1]; [6],n = 16 2.2 (0.6) h
same,"t½, total methylprednisolone","[1]; oral 32 mg daily, plasma, day 1, mean (SD), n = 16, listed as methylprednisolone",2.2 h
same,"tmax, total methylprednisolone","[1]; oral 32 mg daily, plasma, day 1, n = 16",n = 16 2.0 (2.0‐4.0) h
same,"AUC0‐last, total methylprednisolone",[1]; [7],n = 14 919 (297) ng • h/mL
same,"t½, total methylprednisolone",[1]; [7],n = 14 2.4 (0.7) h
same,"t½, total methylprednisolone","[1]; oral 32 mg daily, plasma, day 4, mean (SD), n = 14, listed as methylprednisolone",2.4 h
same,"tmax, total methylprednisolone","[1]; oral 32 mg daily, plasma, day 4, n = 14",n = 14 2.0 (1.0‐4.0) h
same,"Cmax, total methylprednisolone","[1]; oral methylprednisolone 32 mg daily, plasma, LC-MS/MS, day 4, mean (SD), n = 14",n = 14 188.0 (40.0) ng/mL
same,time of mean peak plasma free methylprednisolone concentration (mean profile),[2]; after oral dosing,2 h
same,"Cmax, free methylprednisolone","[2]; plasma, LC-MS/MS, day 4, mean (SD), n = 15",n = 15 21.9 (5.4) ng/mL
same,"AUC0‐inf, free methylprednisolone",[2]; [8],n = 16 106 (36) ng • h/mL
same,"AUC0‐last, free methylprednisolone",[2]; [8],n = 16 104.0 (35.2) ng • h/mL
same,"t½, free methylprednisolone",[2]; [8],n = 16 1.9 (0.5) h
same,"t½, free methylprednisolone","[2]; plasma, day 1, mean (SD), n = 16, listed as methylprednisolone",1.9 h
same,"tmax, free methylprednisolone","[2]; plasma, day 1, n = 16",n = 16 2.0 (1.0‐4.0) h
same,"t½, free methylprednisolone","[2]; plasma, day 4, mean (SD), n = 13",n = 13 2.0 (0.5) h
same,"t½, free methylprednisolone","[2]; plasma, day 4, mean (SD), n = 13, listed as methylprednisolone",2.0 h
same,"AUC0‐last, free methylprednisolone","[2]; plasma, day 4, mean (SD), n = 15",n = 15 89.5 (27.3) ng • h/mL
same,"tmax, free methylprednisolone","[2]; plasma, day 4, n = 15",n = 15 2.0 (1.0‐4.0) h
same,plasma total AUEC24SG,"[3]; day 1, mean (SD 1770.0)",6480.0 ng·h/mL
same,plasma free AUEC24SG,"[3]; day 4, mean (SD 136.0)",492.0 ng·h/mL
same,plasma total AUEC24SG,"[3]; day 4, mean (SD 1330.0)",5440.0 ng·h/mL
same,Any TESAE,[4],0 n (%)
same,Subjects with any TEAE,[4],10 (62.5) n (%)
same,TEAE: Contusion,[4],1 (6.3) n (%)
same,TEAE: Dysuria,[4],0 n (%)
same,TEAE: Headache,[4],2 (12.5) n (%)
same,TEAE: Heart palpitations,[4],2 (12.5) n (%)
same,TEAE: Injection site reaction,[4],0 n (%)
same,TEAE: Insomnia,[4],0 n (%)
same,TEAE: Somnolence,[4],0 n (%)
same,TESAE: Pulmonary embolism,[4],0 n (%)
same,AEs,[4]; number of adverse events,17 n
same,potency relative to cortisol (times more potent),[5],5 times
